PfM18AAP inh: PfM18AAP enzyme inhibition; recombinant PfM18AAP, H-Glu-NHMec fluorogenic cleavage; 1.2% of 290,000 active; inhibition, % at 7.35 µM;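 active = inhibition above the campaign mean inhibition over all tested compounds plus 3 SD, cut at about 28% in these data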
HCV core dimer: blocks dimerization of HCV core protein. TR-FRET GST/Flag-core106 dimerization, 1536-well. inhibition, % at 5 µM. 0.33% of 300,000 active;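 active = inhibition above the mean of all tested compounds plus 3 SD, set per screening campaign, cut at about 45% in these data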
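Assay system: tagged HCV core106 pair (GST and Flag); medium: KF-containing HEPES buffer, pH 7.45, DTT, CHAPS, BSA; also added: Eu donor and XL665 acceptor anti-tag antibodies; dosing: 5 µM single dose; timing: compound-protein-antibody incubation 4 h at 22.5 °C; signal: TR-FRET 671 and 617 nm emission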
EBNA-1 inhibitor: blocks EBNA-1 binding to DNA. EBNA-1 DNA binding, fluorescence polarization. inhibition, % at 14.8 µM. 0.34% of 300,000 active; in the data active = inhibition above about 28%
NS3 helicase inh: inhibitors of Hepatitis C virus NS3 helicase; 0.56% of 290,000 active; NS3 helicase DNA unwinding, Cy5 molecular beacon fluorescence; inhibition, % at 10.9 µM;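 active = inhibition above the mean of all tested compounds plus 3 SD, set per campaign, cut at about 35% in these data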
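System: NS3 helicase fragment of HCV / Schedule: 1 h at 25 °C / Control set: DMSO alone as 0% and 110 µM thioflavine S as 100% / Reagent: Cy5/quencher beacon DNA duplex and ATP to start / Technique: Cy5 fluorescence / Replication: singlicate / Evaluation: % inhibition of end-to-start signal ratio versus controls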
ALR inh: blocks human ALR sulfhydryl oxidase activity. P55789. purified ALR, DTT oxidation, H2O2 HRP-luminol luminescence. inhibition, % (no concentration beside the values). 3.8% of 290,000 active;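 active = mean replicate inhibition above about 79%, with every replicate also reaching it, limit read from the data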
Target sequence (P55789 whole entry, looked up): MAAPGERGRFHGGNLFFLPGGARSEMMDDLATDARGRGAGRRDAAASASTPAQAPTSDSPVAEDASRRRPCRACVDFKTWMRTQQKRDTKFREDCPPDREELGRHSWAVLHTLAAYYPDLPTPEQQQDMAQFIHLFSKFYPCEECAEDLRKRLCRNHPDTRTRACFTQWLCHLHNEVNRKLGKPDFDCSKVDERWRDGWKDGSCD
ZTA counter: ZTA (EBV) inhibition in EBNA-1 counter-screen | ZTA-DNA binding, fluorescence polarization | inhibition, % at 11 µM | 0.15% of 320,000 active | AID 2234; in the data active = inhibition above about 33%
Target sequence (P03206 whole entry, looked up): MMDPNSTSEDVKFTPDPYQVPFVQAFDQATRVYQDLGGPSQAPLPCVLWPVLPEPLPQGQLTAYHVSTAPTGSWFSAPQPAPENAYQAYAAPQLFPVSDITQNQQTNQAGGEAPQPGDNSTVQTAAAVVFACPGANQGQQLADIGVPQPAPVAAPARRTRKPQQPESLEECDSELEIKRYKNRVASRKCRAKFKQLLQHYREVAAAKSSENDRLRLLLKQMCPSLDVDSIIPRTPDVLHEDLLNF
Numbers stand for hits; n = inactive; x = no result given. Hits are enriched below; roughly 5.2% of the tested compounds scored in any of these assays.

SMILES	PfM18AAP inh	HCV core dimer	EBNA-1 inhibitor	NS3 helicase inh	ALR inh	ZTA counter
C=CCNC(=O)NC(=O)CN1C(=O)NC(c2ccccc2)(c2ccccc2)C1=O	n	n	n	n	n	n
O=C(COC(=O)c1n[nH]c(=O)c2ccccc12)NC1CCCCC1	x	x	x	x	n	n
Cc1ccc2nc(N3CCN(S(=O)(=O)c4ccc(C)c(Cl)c4)CC3)c(C#N)cc2c1	n	62	n	n	n	n
Cc1ccc(-c2nc(CS(=O)(=O)CC(=O)NC3CCCCCC3)c(C)o2)cc1	n	n	n	n	n	n
CCOC(=O)Cc1csc(-n2sc3ccccc3c2=O)n1	n	59	n	n	n	n
Cc1cccc(Nc2nc(-c3cccs3)cs2)n1	n	n	n	n	94.2	n
Nc1c(Cl)ncnc1NCCc1ccc(O)cc1	n	n	n	n	90	n
COc1ccc(S(=O)(=O)NCC(=O)NCc2cc(=O)n(C)c(=O)n2C)cc1	n	n	n	n	n	n
Cc1ccc(-c2nc(CSc3nc4ccccc4c(=O)n3C)cs2)cc1	n	n	n	n	98	n
COc1ccc(NC(=O)CSc2nc(-c3ccco3)nc3cc(=O)[nH]n23)cc1Cl	n	n	n	n	99	n
COc1cc(/C=N/NC(=O)CCn2nnc3ccccc32)ccc1O	n	n	n	n	99	n
O=S(=O)(c1ccccc1)N1N=C(c2ccc(O)cc2)CC1c1ccco1 (stereo not drawn)	n	n	n	n	100	n
CCn1cc(C(=O)NC(=S)Nc2ccccc2[N+](=O)[O-])cn1	n	n	n	n	99	n
COC(=O)c1ccc2c(=O)n(CCN3CCOCC3)c(SCC(=O)Nc3ccc(C)cc3)nc2c1	n	n	n	n	99	n
Cc1ccc(S(=O)(=O)CCC(=O)Nc2ccccc2C)cc1	n	n	n	n	n	n
CC(=O)N1c2ccccc2Sc2ccccc21	n	x	x	n	n	x
O=C(Nc1nc2ccccc2c(=O)s1)c1ccc(F)cc1Cl	n	n	n	n	n	n
O=C1OCC(CO)(CO)N=C1NNc1ccccc1[N+](=O)[O-]	n	n	n	n	98.7	n
COc1ccc2c(c1)c(C(=O)N/N=C/c1ccc(Br)cc1)c(C)n2C	n	n	n	n	x	n
Cc1c(CCC(=O)NCCC(=O)O)c(=O)oc2c(C)c3oc4c(c3cc12)CCCC4	n	n	n	n	98	n
COc1cc(/C=N\NC(=O)C2COc3ccccc3O2)cc(OC)c1O (stereo not drawn)	n	n	n	n	x	n
COc1ccc(N2CCN(S(=O)(=O)c3c(C)nc4sccn4c3=O)CC2)cc1	n	n	n	n	84	n
c1ccc2c(SCc3cn4ccccc4n3)nncc2c1	n	n	n	n	99	n
O=C(COC(=O)Cn1cc(C(F)(F)F)ccc1=O)Nc1ccccc1	x	x	x	x	n	n
Cc1ccc(OCC(=O)c2c(O)c3ccccc3oc2=O)cc1C	n	n	n	n	n	n
SMILES	PfM18AAP inh	HCV core dimer	EBNA-1 inhibitor	NS3 helicase inh	ALR inh	ZTA counter
CC(=O)c1ccccc1C(=O)N1CCCC(C(=O)c2ccc(C(F)(F)F)cc2)C1 (stereo not drawn)	n	n	n	n	n	n
O=C(NC1CCCCC1)c1sc(=S)n2c1[nH]c(=O)c1ccccc12	n	n	n	n	97	n
O=C(CSCc1nc2c(nnn2Cc2ccc(F)cc2)c(=O)[nH]1)Nc1cccc(C(F)(F)F)c1	n	n	n	n	96	n
CN(C)CCCn1c2c(c(SCC(=O)Nc3ccc4c(c3)OCCO4)nc1=O)CCC2	x	n	n	x	99	n
c1ccc(-c2cc3c(N4CCOCC4)ncnc3s2)cc1	n	n	n	n	97	n
C#CCOC(=O)c1ccccc1C(=O)n1nnc2ccccc21	n	n	n	n	97	n
COc1cc(/C=N/NC(=O)Cn2nnc3ccccc32)ccc1O	n	n	n	n	92	n
Cc1cc(NC(=O)Cc2ccsc2)ccc1Br	n	n	n	n	n	n
Cc1cccc(-c2nc(CS(=O)CC(=O)NC3CCCC(C)C3C)c(C)o2)c1 (stereo not drawn)	n	n	n	n	99	n
Cn1nc(C(=O)Nc2ccccc2N2CCCC2)c2ccccc2c1=O	n	n	n	n	92	n
COC(=O)CSc1nnc2n(-c3ccc(OC)cc3)c(=O)c3c4c(sc3n12)CCCCC4	n	n	n	n	n	n
Nc1n[nH]c2cc(=O)n(-c3cccc(C(F)(F)F)c3)nc12	n	n	n	n	93	n
CC(=O)n1cc(N(C(=O)CCl)c2ccc([N+](=O)[O-])cc2)c2ccccc21	n	n	n	n	n	n
Cc1oc2cc(OC(C)C(=O)O)ccc2c(=O)c1Oc1ccccc1 (stereo not drawn)	n	n	n	n	n	n
O=C(O)CCn1cc(C2CC(c3ccccc3)=NN2c2ccccc2)c(-c2ccccc2)n1 (stereo not drawn)	n	n	n	n	98.8	n
Cc1nc(-c2cccc(N)c2)cs1	n	n	n	n	99	n
Cc1[nH]oc(=O)c1N=Nc1ccccc1	n	n	n	n	n	n
Cc1cc(O)cc(O)c1C=NCc1ccco1	n	n	n	n	n	n
O=C(CSCc1c(F)cccc1Cl)NNC(=S)NC1CCCCC1	n	n	n	n	n	n
O=C(CSC1=NC(=O)C(Cc2ccccc2)C(=O)N1)Nc1ncccn1 (stereo not drawn)	n	x	x	n	x	x
Cc1cc(C)c(NC(=O)C2CC(=O)N(C3CCCC3)C2)c(C)c1 (stereo not drawn)	x	x	x	x	n	x
Cc1nnc2sc(SCC(=O)Nc3ccc(Br)cc3)nn2c1=O	n	n	n	n	97	n
COc1ccc(C(=O)NC(=S)N2CCN(c3ccccc3O)CC2)cc1	x	x	x	x	99	x
Cc1cc(C)nc(N/C(=N\S(=O)(=O)Cc2ccccc2)Nc2ccccc2Br)n1	n	n	n	n	n	n
CC(=O)N1CCN(c2nc(-c3ccco3)c3c(c2C#N)CC(C)(C)SC3)CC1	n	n	n	n	x	n
SMILES	PfM18AAP inh	HCV core dimer	EBNA-1 inhibitor	NS3 helicase inh	ALR inh	ZTA counter
CN1C=CC=C/C1=C1\SC(=S)N(CC(=O)O)C1=O	n	n	n	n	n	n
Cc1ccc(OCC(=O)Nc2ccc(S(=O)(=O)Nc3onc(C)c3C)cc2)cc1	n	n	n	n	x	n
CCOC(=O)C1CCCN(C(=O)c2cc(S(=O)(=O)Nc3ccccc3OC)ccc2C)C1 (stereo not drawn)	n	n	n	n	n	n
CN1Cc2cc(C(=O)c3ccccc3O)cnc2NC1=O	n	n	n	n	87	n
Cc1oc(-c2cccs2)nc1CS(=O)CC(=O)NC1CCCCCC1 (stereo not drawn)	n	n	n	n	99	n
O=C(Cc1ccc2c(c1)OCCO2)N1CCN(S(=O)(=O)c2cccc(C(F)(F)F)c2)CC1	n	n	n	n	90	n
Cc1ccc2c(c1)C1C=CCC1C(C(=O)O)N2 (stereo not drawn)	n	94.3	45.2	36.7	n	n

Bioassay records: PubChem BioAssay, several laboratories
